Series [1] deals with FRB-FKBP (Homo sapiens, UniProt P42345+P62942). Nature of the series: Real-time reversibility of CBG-N + CBG-C PCA. Type of series: cell-based.
The target of series [2] is FRB-FKBP. The note with it: ref Bierer et al., 1990, cited from earlier work.
For series [3] the following is noted: ref Inoue et al., 2005; cited from earlier work.
Series [4] deals with NFκB. Briefly: NFκB-dependent transcriptional reporter. The note with it: HEK293T, 2 hours. The series is classed as cell-based. In short, it runs like this: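 HEK293T cells in 24-well plates were transfected with an NFκB-driven FLuc reporter (200 ng/well). At 48 h the medium was changed to DMEM imaging medium. After 15 min equilibration a pre-treatment image was taken. Cells then received TNFα (20 ng/ml final) and/or a GSK3β inhibitor (50 μM final) or DMSO vehicle, and were re-imaged after 2 h in a humidified 5% CO2 incubator. Photon flux is reported as mean fold-initial ± S.E.M.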

Series [5] relates to β-cat/β-TrCP. Briefly: Two-color PCA switch, green: β-cat/β-TrCP interaction. Type of series: cell-based. Particulars: HEK293T.
Series [6] deals with IκBα/β-TrCP. Briefly: Two-color PCA switch, red: IκBα/β-TrCP interaction. Type of series: cell-based. The note with it: HEK293T, TNFα 20 ng/ml.
Series [7] concerns PCA luciferase. Nature of the series: Control: effect on PCA luciferase enzyme activity. The note with it: data not shown.
The subject of series [8] is EGFR. Briefly: EGFR-CBG PCA conformation sensing in CHO TetOn cells. The series is classed as cell-based. In short, it runs like this:
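CHO TetOn cells in 96-well plates were transfected for 24 h with EGFR-CBG PCA fusion pairs, then serum-starved for 3 h. They were pre-incubated for 20 min untreated, with DMSO vehicle, or with test compound (10 μM). Baseline was imaged every 15 s for 10 min, then 25 nM EGF was added and imaging continued for 20 min. Untreated-well signal was subtracted. Mean of 8 replicate wells.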

The target in series [9] is ΔFRB (S2035I)-FKBP (Homo sapiens, UniProt P42345+P62942, S2035I). Briefly: Luciferase PCA with mutant S2035I FRB. Type of series: cell-based. Particulars: HEK293T, 100 nM rapamycin for 6 hrs, Δ-N fusions.
Series [10] concerns IκBα. Briefly: IκBα-FLuc fusion reporter processing in HepG2 cells. The series is classed as cell-based. Particulars: HepG2, TNFα 20 ng/mL. In short, it runs like this: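 HepG2 cells were transiently transfected with a κB5-driven IκBα-FLuc fusion reporter (wild type or Ser32/Ser36 Ala mutants). After 48 h the medium was replaced with fresh medium containing D-luciferin, and cells were stimulated with TNFα (20 ng/mL) or vehicle. Real-time bioluminescence imaging was run under 5% CO2. Photon flux is reported as fold-initial, fold-untreated, mean ± S.E.M.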

Chain of FRB-FKBP (Homo sapiens, UniProt P42345+P62942) (P42345 2024-2113 limits assumed): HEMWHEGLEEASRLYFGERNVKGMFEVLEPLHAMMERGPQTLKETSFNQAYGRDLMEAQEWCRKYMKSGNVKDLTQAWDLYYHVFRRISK
Chain of FRB-FKBP (Homo sapiens, UniProt P42345+P62942) (P62942 whole entry): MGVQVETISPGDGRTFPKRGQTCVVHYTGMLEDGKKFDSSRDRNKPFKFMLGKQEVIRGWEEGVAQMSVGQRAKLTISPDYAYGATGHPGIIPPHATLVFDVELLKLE
Chain of ΔFRB (S2035I)-FKBP (P42345 2024-2113 S2035I): as the sequence (P42345 2024-2113 limits assumed) above, with S12I counted along it
Chain of ΔFRB (S2035I)-FKBP (P62942 whole entry, the tested form may be a part): as the sequence (P62942 whole entry) above

Turning to `C=CC[C@@H]1/C=C(\C)C[C@H](C)C[C@H](OC)[C@H]2O[C@@](O)(C(=O)C(=O)N3CCCC[C@H]3C(=O)O[C@H](/C(C)=C/[C@@H]3CC[C@@H](O)[C@H](OC)C3)[C@H](C)[C@@H](O)CC1=O)[C@H](C)C[C@@H]2OC` [FK506], in [1] (HEK293T, CBG-N + CBG-C, rapamycin 10 nM, FK506 10 μM added at […]), the “change of bioluminescence after rapamycin pre-treatment” value was “brisk loss of bioluminescence”. Also, the Ki (in general, a measure of affinity in units of concentration, obtained from inhibition or displacement) in series [2] (read-out: previously reported literature Ki) was 0.4 nM. For the same compound, in [3], the membrane permeability result is “somewhat low”.
`Cn1cc(C2=C(c3ccc(Cl)cc3Cl)C(=O)NC2=O)c2ccccc21` [SB-216763]: in series [4] (TNFα 20 ng/ml combined with SB216763 50 μM), the “TNFα-stimulated NFκB-dependent transcription (FLuc reporter)” value is on record as “dramatically attenuated”. Besides, the “basal β-cat/β-TrCP interactions (green photon flux)” value in [5] (SB-216763 50 μM) was “attenuated”. The “basal and TNFα-induced IκBα/β-TrCP interactions (red photon flux)” value in series [6] (SB-216763 50 μM) is given as “inhibited”. Also, in [7], the “effect on PCA luciferase enzyme activity per se” value is “no effect”.
With `N#CC(=C(/N)Sc1ccccc1N)/C(C#N)=C(/N)Sc1ccccc1N` [U0126], in series [8] (10 μM U0126, 25 nM EGF), the “recovery of luciferase PCA activity after EGF” value is listed as “blunted recovery of luciferase PCA activity”.
In the case of `C[C@@H]1C[C@@H]([C@H](O)CC2CC(=O)NC(=O)C2)C(=O)[C@@H](C)C1` [cycloheximide], the “luciferase activity after rapamycin induction” value in series [1] (cycloheximide 100 μM added to rapamycin-induced cells) is recorded as “remained stable for up to 8 hours”.
As to `CO[C@H]1C[C@@H]2CC[C@@H](C)[C@@](O)(O2)C(=O)C(=O)N2CCCC[C@H]2C(=O)O[C@H]([C@H](C)C[C@@H]2CC[C@@H](O)[C@H](OC)C2)CC(=O)[C@H](C)/C=C(\C)[C@@H](O)[C@@H](OC)C(=O)[C@H](C)C[C@H](C)/C=C/C=C/C=C/1C` [rapamycin], the “induction of PCA signal” value in [9] is recorded as “no detectable induction”. In addition, in [2] (read-out: previously reported Kd), the Kd (in general, the constant that tells how readily two partners part at equilibrium) was 0.2 nM. For the same compound, the membrane permeability entry in series [3] is listed as “somewhat low”.
As to “EGF: recombinant mouse EGF ligand inducing EGFR activation (NSYPGCPSSYDGYCLNGGVCMHIESLDSYTCNCVIGYSGDRCQTRDLRWWELR; UniProt P01132 977-1029, looked up)”, the “luciferase PCA signal response” value in series [8] (25 nM recombinant mouse EGF) is given as “rapid biphasic signal response”.
Turning to TNFα, the “NFκB-dependent transcription (FLuc reporter)” value in [4] (TNFα 20 ng/ml alone) was “robust transcriptional stimulation”. The “β-cat/β-TrCP basal green photon flux” value in [5] (TNFα 20 ng/ml) is listed as “no substantial change”. Besides, the “IκBα/β-TrCP interactions (red photon flux)” value in series [6] is given as “increase in red photon flux”. For the same compound, in series [10], the “IκBα-FLuc reporter signal (wild type)” value was “loss of signal”.

Source of the values: article PMC2943495 (Chemistry & biology, 2010).
